In PMC9579399 (Clinical and Translational Science, 2022):

Test system: healthy Chinese male subjects
Assay: Safety evaluation
Format: in vivo, human
Conditions: n = 49 per group
Procedure, shortened: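 AEs recorded throughout the study by investigators, including laboratory tests (hematology, biochemistry, urinalysis), vital signs, physical exams, 12-lead ECG and injection site reactions. Subjects with AEs followed until return to normal or baseline. Incidence calculated as subjects with at least one AE divided by total subjects.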

CCCCCCCCCCCCCCCC(=O)N[C@@H](CCC(=O)NCCCC[C@H](NC(=O)[C@H](C)NC(=O)[C@H](C)NC(=O)[C@H](CCC(N)=O)NC(=O)CNC(=O)[C@H](CCC(=O)O)NC(=O)[C@H](CC(C)C)NC(=O)[C@H](Cc1ccc(O)cc1)NC(=O)[C@H](CO)NC(=O)[C@H](CO)NC(=O)[C@@H](NC(=O)[C@H](CC(=O)O)NC(=O)[C@H](CO)NC(=O)[C@@H](NC(=O)[C@H](Cc1ccccc1)NC(=O)[C@@H](NC(=O)CNC(=O)[C@H](CCC(=O)O)NC(=O)[C@H](C)NC(=O)[C@@H](N)Cc1cnc[nH]1)[C@@H](C)O)[C@@H](C)O)C(C)C)C(=O)N[C@@H](CCC(=O)O)C(=O)N[C@@H](Cc1ccccc1)C(=O)N[C@H](C(=O)N[C@@H](C)C(=O)N[C@@H](Cc1c[nH]c2ccccc12)C(=O)N[C@@H](CC(C)C)C(=O)N[C@H](C(=O)N[C@@H](CCCNC(=N)N)C(=O)NCC(=O)N[C@@H](CCCNC(=N)N)C(=O)NCC(=O)O)C(C)C)[C@@H](C)CC)C(=O)O [Victoza, Liraglutide]
incidence of AEs (percentage of subjects with at least one AE): 32.7%
incidence of TRAEs (percentage of subjects with at least one TRAE): 24.5%
Number of events (AEs) (single 0.6 mg s.c.): 19
Number of events (TRAEs) (single 0.6 mg s.c.): 12
